Test [1] relates to purified mitochondria (respiratory control). The experiment in a line: Respiratory control. Particulars: 1 μM Vpr-derived peptides, 10 min. It is filed as biochemical, mouse. In a few lines:
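Clark-electrode oxygraphy at 37°C in 0.3 M mannitol, 10 mM KCl, 5 mM MgCl2, 1 mg/ml BSA, 10 mM KH2PO4, pH 7.4. Purified mitochondria were pretreated 10 min with 1 μM peptide; succinate oxidation was followed with sequential ADP, oligomycin and CCCP additions. Mean of three determinations.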

The subject of another test is PTPC. Particulars: cited from earlier work.
The next test has as its system recombinant Bcl-2. The experiment in a line: Plasmon resonance: interaction with recombinant Bcl-2. Particulars: surface plasmon resonance, control experiments. It is filed as binding, human. Background: In SPR one partner is held on a chip, and binding of the other changes the refractive index at the surface.
The target of test [2] is T1, ANT (Rattus norvegicus, UniProt Q05962).
T1 sequence (Q05962 1-298): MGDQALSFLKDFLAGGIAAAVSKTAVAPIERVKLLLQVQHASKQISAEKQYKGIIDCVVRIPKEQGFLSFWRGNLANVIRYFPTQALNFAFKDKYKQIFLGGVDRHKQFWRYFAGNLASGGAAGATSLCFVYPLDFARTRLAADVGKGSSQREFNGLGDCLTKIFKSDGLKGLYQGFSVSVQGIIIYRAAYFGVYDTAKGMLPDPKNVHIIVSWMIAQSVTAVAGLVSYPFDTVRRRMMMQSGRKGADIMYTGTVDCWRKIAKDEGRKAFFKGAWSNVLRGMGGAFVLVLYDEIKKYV
As to the kind of experiment: Planar lipid bilayers, single channel level, Vpr52-96 plus ANT. Particulars: Vpr52-96 plus ANT 0.4:1 nM, +115 mV; tip-dip technique. In kind it is biochemical. In a few lines:
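Rat heart mitochondrial ANT, purified via subtilisin treatment, Triton X-100 solubilization, hydroxyapatite and SP column (0–1 M NaCl). Proteins held 30 min RT with 1 mM CaCl2, 40 μM atractyloside or control electrolyte, mixed with dried lipid (60 μg protein/mg lipid), detergent removed by beads. Tip-dip bilayers, symmetric 100 mM KCl, 2 mM MgCl2, 10 mM Hepes pH 7.4.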

Test [3] in a line: Pore-opening assay: plain liposomes. It is filed as biochemical. Particulars: 4-MUP loaded, data not shown. In a few lines:
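Liposomes sonicated on ice with 1 mM 4-MUP and 10 mM KCl, then freed of unencapsulated probe on Sephadex G-25. Diluted in 10 mM Hepes, 125 mM saccharose pH 7.4 and exposed to inducers for 1 h at RT; inhibitors were added 30 min earlier. Alkaline phosphatase with 0.5 mM MgCl2 was added for 15 min at 37°C and stopped with EDTA buffer at pH 10. 4-MU fluorescence (360/450 nm) was expressed as % of the atractyloside response after subtracting untreated liposomes.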

In test [4] the test system is purified mitochondria (cytochrome c release). As to the kind of experiment: Cytochrome c release immunodetected in supernatant of mitochondria. It is filed as biochemical, mouse. Particulars: 1 μM Vpr52-96; immunoblot; Fig. 5 C. In a few lines:
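Mouse liver mitochondria treated with test peptide over a time course. Supernatants cleared by two spins (6,800 g 15 min; 20,000 g 1 h; both 4°C), stored at −80°C, and cytochrome c immunodetected with a mouse monoclonal antibody. In parallel, ΔΨm loss scored by flow cytometry with JC-1 as percent low-ΔΨm mitochondria.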
(In general: A western blot detects proteins with antibodies after separation by electrophoresis.)

For a further test, the system named is recombinant VDAC. As to the kind of experiment: Plasmon resonance: binding to recombinant VDAC. Particulars: control experiments, VDAC concentrations up to 10 μM.
Test [5] has as its system ANT proteoliposomes. The experiment in a line: Binding of FITC-labeled Vpr52-96 to ANT proteoliposomes. On the set-up: species or system rat. Particulars: FITC-labeled Vpr52-96, 30 min; Fig. 2 A; n = 3. In a few lines: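 ANT was purified from rat heart mitochondria (Triton X-100 extraction, hydroxyapatite, then cation-exchange with a 0–1 M NaCl gradient) and reconstituted at 0.1 mg/ml into phosphatidylcholine/cardiolipin liposomes, then dialysed overnight at 4°C. Proteoliposomes were exposed 30 min to FITC-peptide in 125 mM sucrose/10 mM Hepes pH 7.4, ultracentrifuged (290,000 g, 45 min, 10°C) and read by flow cytometry. Inhibitors were preincubated and washed out; mean ± SD, n = 3.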

The subject of test [6] is purified mitochondria, inner membrane. The experiment in a line: Respirometry: NADH-dependent oxygen consumption. In kind it is biochemical, mouse. In a few lines: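 Oxygen uptake was recorded by Clark electrode at 37°C (mannitol/KCl/MgCl2/BSA/KH2PO4 medium, pH 7.4) after 2 mM NADH and 1 μM peptide, with rotenone added to test sensitivity; rates are in nmol O2/min/mg protein. For inhibitor tests, mitochondria were pretreated 10 min with 0.8 μM Bcl-2 or 10 μM BA before succinate plus CCCP or NADH. In the kinetics, 15 μM cytochrome c oxidation was followed in parallel, with 100% set by 2.5 mM laurylmaltoside.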

A short description of test [7]: Planar lipid bilayers, single channel level, Vpr52-96 without ANT. It is filed as biochemical. Particulars: <1 nM Vpr52-96. In a few lines:
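Solvent-free planar bilayers formed by monolayer apposition on a 125-μm Teflon aperture, or by tip-dip on patch pipettes. Recording was in symmetric 100 mM KCl, 2 mM MgCl2, 10 mM Hepes pH 7.4, with Ag/AgCl electrodes under applied voltage. Bare membranes were first checked for electrical silence; peptide was added to the aqueous subphase after bilayer formation. Single-channel current traces show the most frequent events.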

For the next test, the system named is isolated mitochondria. The experiment in a line: Ultrastructure: swelling of isolated mitochondria. In kind it is biochemical, mouse. Particulars: for swollen mitochondria: control <5%.
For test [8], the target named is T1, ANT. As to the kind of experiment: Plasmon resonance. It is filed as binding.
The subject of test [9] is purified mitochondria (respiratory chain). The experiment in a line: Polarography: succinate oxidation of purified mitochondria. It is filed as biochemical, mouse. Particulars: 1 μM Vpr52-96, 10 min pretreatment; Fig. 4 A. In a few lines:
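Mouse liver mitochondria, pretreated 10 min with test peptide or untreated, held at 37°C in a Clark-electrode cell. Medium: 0.3 M mannitol, 10 mM KCl, 5 mM MgCl2, 1 mg/ml BSA, 10 mM KH2PO4, pH 7.4. Oxygen consumption traced on succinate with sequential ADP, oligomycin and CCCP additions.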

Test [10] concerns ANT proteoliposomes. The experiment in a line: Pore-opening assay: 4-MUP release from ANT proteoliposomes. It is filed as biochemical, rat. Particulars: peptides 1 μM, 60 min, Atr 200 μM = 100%, Fig. 2 C. In a few lines: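 ANT purified from rat heart mitochondria, reconstituted into PC/cardiolipin liposomes, sonicated on ice with 1 mM 4-MUP/10 mM KCl, gel-filtered. Diluted in 10 mM Hepes, 125 mM saccharose pH 7.4, peptide 1 h RT; inhibitors added 30 min earlier. Alkaline phosphatase (0.5 mM MgCl2) 15 min 37°C, stopped at pH 10. 4-MU fluorescence 360/450 nm. Release = % of atractyloside response after untreated background subtraction; n = 3, SD.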

The test system of test [11] is purified mitochondria, outer membrane. As to the kind of experiment: Cytochrome c oxidation. Particulars: 15 μM cytochrome c; 100% by 2.5 mM laurylmaltoside; Fig. 5 B. In kind it is biochemical, mouse. In a few lines:
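Mouse liver mitochondria exposed to test peptide, followed over time. Outer-membrane permeability read as spectrophotometric/spectrofluorometric oxidation of added reduced cytochrome c (15 μM) by cytochrome c oxidase. Maximal (100%) oxidation set by 2.5 mM laurylmaltoside; signal expressed as a percentage of this. Inner-membrane NADH oxidation (2 mM, oxygen consumption) tracked in parallel.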

Results on three compounds are retold here after article PMC2195906 (The Journal of Experimental Medicine, 2001).

“Also recorded” adds a separate entry of the source.

In the case of “Vpr1-96: entire (full-length) Vpr protein”, the “effect on RC (in words)” value in test [1] is listed as “also reduced the RC values”. Moreover, the “action on PTPC and mitochondrial hallmarks of apoptosis” value with PTPC is “act on the PTPC to induce all mitochondrial hallmarks of apoptosis, including ΔΨm loss and the release of cytochrome c and apoptosis-inducing factor (AIF)”.

As for “Vpr53-96: printed once; probably Vpr52-96”, the “interaction with recombinant Bcl-2” value in the test on recombinant Bcl-2 was “found not to interact with recombinant Bcl-2”.

Consider `CC[C@H](C)[C@H](NC(=O)CNC(=O)[C@@H](NC(=O)[C@H](CCCNC(=N)N)NC(=O)[C@H](CO)NC(=O)[C@H](Cc1c[nH]cn1)NC(=O)[C@H](CCCNC(=N)N)NC(=O)[C@H](CS)NC(=O)CNC(=O)[C@@H](NC(=O)[C@H](CCCNC(=N)N)NC(=O)[C@H](Cc1ccccc1)NC(=O)[C@H](Cc1c[nH]cn1)NC(=O)[C@@H](NC(=O)[C@H](Cc1ccccc1)NC(=O)[C@H](CC(C)C)NC(=O)[C@H](CC(C)C)NC(=O)[C@H](CCC(N)=O)NC(=O)[C@H](CCC(N)=O)NC(=O)[C@H](CC(C)C)NC(=O)[C@@H](NC(=O)[C@H](CCCNC(=N)N)NC(=O)[C@@H](NC(=O)[C@H](CC(C)C)NC(=O)[C@H](C)NC(=O)[C@H](CCC(=O)O)NC(=O)[C@@H](NC(=O)CNC(=O)[C@@H](NC(=O)[C@H](Cc1c[nH]c2ccccc12)NC(=O)[C@@H](NC(=O)[C@@H](N)CC(=O)O)[C@@H](C)O)[C@@H](C)O)C(C)C)[C@@H](C)CC)[C@@H](C)CC)[C@@H](C)CC)[C@@H](C)CC)[C@@H](C)CC)C(=O)N[C@H](C(=O)N[C@@H](CCC(N)=O)C(=O)N[C@@H](CCC(N)=O)C(=O)N[C@@H](CCCNC(=N)N)C(=O)N[C@@H](CCCNC(=N)N)C(=O)N[C@H](C(=O)N[C@@H](CCCNC(=N)N)C(=O)N[C@@H](CC(N)=O)C(=O)NCC(=O)N[C@@H](C)C(=O)N[C@@H](CO)C(=O)N[C@@H](CCCCN)C(=O)N[C@@H](CO)C(=O)O)[C@@H](C)O)[C@@H](C)CC` [Vpr52-96], for which the “channel conductance, Vpr52-96 plus ANT” value on ANT [2] came out at 190 ± 2 pS. Further, in test [3], the “effect on plain liposomes” value is on record as “had no effect on plain liposomes”. Moreover, the “order of ΔΨm loss, inner MMP and cytochrome c release” value in [4] is listed as “the ΔΨm loss occurred before cytochrome c release can be detected by immunoblot; also recorded: causes inner MMP well before OM becomes permeable to cytochrome c”. For the same compound, the “effect on RC (in words)” value in [1] is “gross deficiency in respiratory control”. For the same compound, the “specific binding to VDAC” value in the test on recombinant VDAC was “no specific binding”. In the test on ANT proteoliposomes [5], the “binding to ANT liposomes compared with protein-free liposomes” value was “greatly facilitated in liposomes in which ANT has been reconstituted compared with protein-free liposomes”. Further, the “NADH-dependent oxygen consumption (IM permeabilization to NADH)” value in test [6] (1 μM Vpr52-96, 2 mM NADH, Fig. 5 A) is given as “prompted a significant, NADH-stimulated oxygen consumption”. Besides, in test [6] (Vpr52-96, 2 mM NADH, Fig. 5 B), the “time of maximal NADH oxidation after addition” value was 10 min. The “channel formation at low doses without ANT” value in test [7] is recorded as “incapable of forming channels”. Besides, the swollen mitochondria is given as 82 ± 4% in the test with isolated mitochondria (5 min after 3 μM Vpr52-96, X ± SEM, n = 3) and 99 ± 1% in the test on isolated mitochondria (15 min after 3 μM Vpr52-96). Also, the “ultrastructural effect (in words)” value with isolated mitochondria (Vpr52-96-treated mitochondria, Fig. 6 C) is “exhibited matrix swelling before OM rupture became apparent”. For the same compound, the “sensorgram: increase of binding as a function of time” value on ANT [8] (plasmon resonance, association and dissociation phase, Fig. 1 A) was “exhibits an increase of binding as a function of time and a positive signal at the start of the dissociation phase (off)”. On ANT [8] (surface plasmon resonance, purified detergent-solubilized ANT), the “binding affinity for ANT (in words)” value was “affinity in the nanomolar range”. For the same compound, the “effect on respiration (succinate oxidation)” value in test [9] was “increased succinate oxidation preceding ADP addition and abolished both the inhibitory effect of oligomycin (a specific ATPase inhibitor) and the stimulatory effect of uncoupling by the protonophore CCCP; also recorded: not associated with a significant decrease of the oxidation rate; also recorded: adding cytochrome c to Vpr52-96–treated mitochondria oxidizing succinate did not stimulate the rate of oxygen uptake”. In addition, in the test on ANT proteoliposomes [10], the “permeabilization of ANT proteoliposomes” value is “caused permeabilization of ANT proteoliposomes”. The “access of cytochrome c to cytochrome c oxidase” value in test [11] is listed as “only induced a marginal access of cytochrome c to cytochrome c oxidase”.
